Reference: ChEMBL document CHEMBL4610117 (J Med Chem, 2020)
Activity calls are given as the source filed them. The rule behind the calls is not given here.

How the values were obtained:
[1] = Clearance in Han-Wistar rat hepatocytes at 1 uM measured after 2 to 90 mins by LC-MS/MS analysis; type: ADME, cell-based, Hepatocyte
[2] = Clearance in rat liver microsomes at 1 uM measured after 2 to 60 mins in presence of NADP by LC-MS/MS analysis; type: ADME, Microsome
[3] = Clearance in Wistar rat at 0.3 to 0.5 mg/kg, iv administered as bolus dose by LC-MS/MS analysis; type: ADME, organism-based; conditions: in vivo
[4] = Volume of distribution at steady state in Wistar rat at 0.3 to 0.5 mg/kg, iv administered as bolus dose by LC-MS/MS analysis; type: ADME, organism-based; conditions: in vivo, read-out: Vdss
[5] = Oral bioavailability in Wistar rat at 0.6 to 1 mg/kg by LC-MS/MS analysis; type: ADME, organism-based; conditions: in vivo
[6] = target: DNA-dependent protein kinase catalytic subunit (Homo sapiens, UniProt P78527); test: Inhibition of DNA-PK (unknown origin)
[7] = target: Phosphatidylinositol 4,5-bisphosphate 3-kinase catalytic subunit beta isoform (Homo sapiens, UniProt P42338); test: Inhibition of PI3Kbeta (unknown origin)
Phosphatidylinositol 4,5-bisphosphate 3-kinase catalytic subunit beta isoform, sequence (P42338 whole entry, the tested form may be a part, canonical isoform): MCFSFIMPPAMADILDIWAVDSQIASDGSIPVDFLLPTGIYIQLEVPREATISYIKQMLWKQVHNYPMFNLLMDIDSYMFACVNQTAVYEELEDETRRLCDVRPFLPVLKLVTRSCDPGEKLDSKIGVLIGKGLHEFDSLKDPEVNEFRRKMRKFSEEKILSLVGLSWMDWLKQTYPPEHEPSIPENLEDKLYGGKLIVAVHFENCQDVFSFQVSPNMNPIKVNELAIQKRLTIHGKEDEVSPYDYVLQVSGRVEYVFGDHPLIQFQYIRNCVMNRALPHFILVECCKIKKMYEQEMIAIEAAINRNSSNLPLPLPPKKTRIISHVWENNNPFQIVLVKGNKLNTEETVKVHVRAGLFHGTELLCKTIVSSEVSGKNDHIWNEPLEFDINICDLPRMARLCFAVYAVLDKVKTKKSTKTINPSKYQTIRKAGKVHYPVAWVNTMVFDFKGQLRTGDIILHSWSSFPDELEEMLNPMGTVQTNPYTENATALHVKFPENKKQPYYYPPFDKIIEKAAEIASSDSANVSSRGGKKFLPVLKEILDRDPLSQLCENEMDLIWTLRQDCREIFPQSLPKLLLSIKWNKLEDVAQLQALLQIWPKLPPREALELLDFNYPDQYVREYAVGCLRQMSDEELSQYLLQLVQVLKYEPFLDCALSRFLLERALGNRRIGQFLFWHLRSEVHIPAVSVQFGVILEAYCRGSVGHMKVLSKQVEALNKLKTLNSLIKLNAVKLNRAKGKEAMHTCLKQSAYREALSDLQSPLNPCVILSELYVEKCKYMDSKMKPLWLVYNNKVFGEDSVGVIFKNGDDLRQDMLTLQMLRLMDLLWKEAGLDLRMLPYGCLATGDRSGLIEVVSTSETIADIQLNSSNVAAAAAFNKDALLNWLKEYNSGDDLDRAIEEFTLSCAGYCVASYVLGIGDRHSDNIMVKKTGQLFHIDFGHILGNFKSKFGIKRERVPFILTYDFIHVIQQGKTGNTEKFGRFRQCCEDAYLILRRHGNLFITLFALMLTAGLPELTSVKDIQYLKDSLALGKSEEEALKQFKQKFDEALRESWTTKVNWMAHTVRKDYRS

[8] = target: Serine/threonine-protein kinase mTOR (Homo sapiens, UniProt P42345); test: Binding affinity to wild-type human partial length mTOR (L1382 to W2549 residues) expressed in mammalian expression system by Kinomescan method
[9] = target: Serine/threonine-protein kinase RIO2 (Homo sapiens, UniProt Q9BVS4); test: Binding affinity to wild-type human partial length RIOK2 (M1 to D313 residues) expressed in mammalian expression system by Kinomescan method
Serine/threonine-protein kinase RIO2, sequence (Q9BVS4 whole entry, the tested form may be a part): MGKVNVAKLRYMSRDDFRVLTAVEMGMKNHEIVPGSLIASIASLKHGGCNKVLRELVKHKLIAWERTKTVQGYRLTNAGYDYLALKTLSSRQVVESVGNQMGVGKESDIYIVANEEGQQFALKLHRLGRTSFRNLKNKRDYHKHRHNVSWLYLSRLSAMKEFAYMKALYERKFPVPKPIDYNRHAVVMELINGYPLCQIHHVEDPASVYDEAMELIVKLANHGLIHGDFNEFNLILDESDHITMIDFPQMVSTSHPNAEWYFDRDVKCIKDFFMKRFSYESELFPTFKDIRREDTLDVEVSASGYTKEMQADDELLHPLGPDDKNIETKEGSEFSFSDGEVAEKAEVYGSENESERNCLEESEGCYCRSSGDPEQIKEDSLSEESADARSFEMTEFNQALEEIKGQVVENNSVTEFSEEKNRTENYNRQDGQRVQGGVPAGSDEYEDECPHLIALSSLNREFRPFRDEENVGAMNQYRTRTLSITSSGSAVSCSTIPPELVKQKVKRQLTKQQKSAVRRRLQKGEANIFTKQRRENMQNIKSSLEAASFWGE

[10] = Maximum oral bioavailability in mouse liver microsomes based well stirred liver model at 1 uM measured after 2 to 60 mins in presence of NADP by LC-MS/MS analysis; type: ADME, Microsome; conditions: read-out: Fmax
[11] = Maximum oral bioavailability in dog liver microsomes based well stirred liver model at 1 uM measured after 2 to 60 mins in presence of NADP by LC-MS/MS analysis; type: ADME, Canis lupus familiaris, Microsome; conditions: read-out: Fmax
[12] = Clearance in Beagle dog at 0.3 to 0.5 mg/kg, iv administered as bolus dose by LC-MS/MS analysis; type: ADME, organism-based, Canis lupus familiaris; conditions: in vivo
[13] = Clearance in NMRI mouse at 0.3 to 0.5 mg/kg, iv administered as bolus dose by LC-MS/MS analysis; type: ADME, organism-based; conditions: in vivo
[14] = Volume of distribution at steady state in NMRI mouse at 0.3 to 0.5 mg/kg, iv administered as bolus dose by LC-MS/MS analysis; type: ADME, organism-based; conditions: in vivo
[15] = Volume of distribution at steady state in Beagle dog at 0.3 to 0.5 mg/kg, iv administered as bolus dose by LC-MS/MS analysis; type: ADME, organism-based, Canis lupus familiaris; conditions: in vivo, read-out: Vdss
[16] = Apparent half life in Beagle dog at 0.3 to 0.5 mg/kg, iv administered as bolus dose by LC-MS/MS analysis; type: ADME, organism-based, Canis lupus familiaris; conditions: in vivo, read-out: t1/2(app) (converted)
SU-DHL-8 = test: Antitumor activity against human SUDHL8 cells harboring ATM K1964E mutant xenografted in CB-17 mouse assessed as tumor growth at 50 mg/kg, po bid dosed every 3 days followed by 4 days interval relative to control; type: functional
Outline: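 SU-DHL-8 (ATM K1964E) GCB-DLBCL cell line-derived xenograft in female C.B-17 SCID mice, n = 9/group. Oral dosing at 50 mg/kg b.i.d. on an intermittent schedule of 3 days on/4 days off. Treatment-to-control (T/C) ratio versus vehicle.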

[17] = target: T1, Serine/threonine-protein kinase ATR (Homo sapiens, UniProt Q13535); test: In vivo inhibition of ATR in human SUDHL8 cells harboring ATM K1964E mutant xenografted CB-17 mouse assessed as reduction in ATR phosphorylation at 50 mg/kg, po bid dosed every 3 days followed by 4 days interval; type: functional, organism-based
T1 sequence (Q13535 whole entry, looked up): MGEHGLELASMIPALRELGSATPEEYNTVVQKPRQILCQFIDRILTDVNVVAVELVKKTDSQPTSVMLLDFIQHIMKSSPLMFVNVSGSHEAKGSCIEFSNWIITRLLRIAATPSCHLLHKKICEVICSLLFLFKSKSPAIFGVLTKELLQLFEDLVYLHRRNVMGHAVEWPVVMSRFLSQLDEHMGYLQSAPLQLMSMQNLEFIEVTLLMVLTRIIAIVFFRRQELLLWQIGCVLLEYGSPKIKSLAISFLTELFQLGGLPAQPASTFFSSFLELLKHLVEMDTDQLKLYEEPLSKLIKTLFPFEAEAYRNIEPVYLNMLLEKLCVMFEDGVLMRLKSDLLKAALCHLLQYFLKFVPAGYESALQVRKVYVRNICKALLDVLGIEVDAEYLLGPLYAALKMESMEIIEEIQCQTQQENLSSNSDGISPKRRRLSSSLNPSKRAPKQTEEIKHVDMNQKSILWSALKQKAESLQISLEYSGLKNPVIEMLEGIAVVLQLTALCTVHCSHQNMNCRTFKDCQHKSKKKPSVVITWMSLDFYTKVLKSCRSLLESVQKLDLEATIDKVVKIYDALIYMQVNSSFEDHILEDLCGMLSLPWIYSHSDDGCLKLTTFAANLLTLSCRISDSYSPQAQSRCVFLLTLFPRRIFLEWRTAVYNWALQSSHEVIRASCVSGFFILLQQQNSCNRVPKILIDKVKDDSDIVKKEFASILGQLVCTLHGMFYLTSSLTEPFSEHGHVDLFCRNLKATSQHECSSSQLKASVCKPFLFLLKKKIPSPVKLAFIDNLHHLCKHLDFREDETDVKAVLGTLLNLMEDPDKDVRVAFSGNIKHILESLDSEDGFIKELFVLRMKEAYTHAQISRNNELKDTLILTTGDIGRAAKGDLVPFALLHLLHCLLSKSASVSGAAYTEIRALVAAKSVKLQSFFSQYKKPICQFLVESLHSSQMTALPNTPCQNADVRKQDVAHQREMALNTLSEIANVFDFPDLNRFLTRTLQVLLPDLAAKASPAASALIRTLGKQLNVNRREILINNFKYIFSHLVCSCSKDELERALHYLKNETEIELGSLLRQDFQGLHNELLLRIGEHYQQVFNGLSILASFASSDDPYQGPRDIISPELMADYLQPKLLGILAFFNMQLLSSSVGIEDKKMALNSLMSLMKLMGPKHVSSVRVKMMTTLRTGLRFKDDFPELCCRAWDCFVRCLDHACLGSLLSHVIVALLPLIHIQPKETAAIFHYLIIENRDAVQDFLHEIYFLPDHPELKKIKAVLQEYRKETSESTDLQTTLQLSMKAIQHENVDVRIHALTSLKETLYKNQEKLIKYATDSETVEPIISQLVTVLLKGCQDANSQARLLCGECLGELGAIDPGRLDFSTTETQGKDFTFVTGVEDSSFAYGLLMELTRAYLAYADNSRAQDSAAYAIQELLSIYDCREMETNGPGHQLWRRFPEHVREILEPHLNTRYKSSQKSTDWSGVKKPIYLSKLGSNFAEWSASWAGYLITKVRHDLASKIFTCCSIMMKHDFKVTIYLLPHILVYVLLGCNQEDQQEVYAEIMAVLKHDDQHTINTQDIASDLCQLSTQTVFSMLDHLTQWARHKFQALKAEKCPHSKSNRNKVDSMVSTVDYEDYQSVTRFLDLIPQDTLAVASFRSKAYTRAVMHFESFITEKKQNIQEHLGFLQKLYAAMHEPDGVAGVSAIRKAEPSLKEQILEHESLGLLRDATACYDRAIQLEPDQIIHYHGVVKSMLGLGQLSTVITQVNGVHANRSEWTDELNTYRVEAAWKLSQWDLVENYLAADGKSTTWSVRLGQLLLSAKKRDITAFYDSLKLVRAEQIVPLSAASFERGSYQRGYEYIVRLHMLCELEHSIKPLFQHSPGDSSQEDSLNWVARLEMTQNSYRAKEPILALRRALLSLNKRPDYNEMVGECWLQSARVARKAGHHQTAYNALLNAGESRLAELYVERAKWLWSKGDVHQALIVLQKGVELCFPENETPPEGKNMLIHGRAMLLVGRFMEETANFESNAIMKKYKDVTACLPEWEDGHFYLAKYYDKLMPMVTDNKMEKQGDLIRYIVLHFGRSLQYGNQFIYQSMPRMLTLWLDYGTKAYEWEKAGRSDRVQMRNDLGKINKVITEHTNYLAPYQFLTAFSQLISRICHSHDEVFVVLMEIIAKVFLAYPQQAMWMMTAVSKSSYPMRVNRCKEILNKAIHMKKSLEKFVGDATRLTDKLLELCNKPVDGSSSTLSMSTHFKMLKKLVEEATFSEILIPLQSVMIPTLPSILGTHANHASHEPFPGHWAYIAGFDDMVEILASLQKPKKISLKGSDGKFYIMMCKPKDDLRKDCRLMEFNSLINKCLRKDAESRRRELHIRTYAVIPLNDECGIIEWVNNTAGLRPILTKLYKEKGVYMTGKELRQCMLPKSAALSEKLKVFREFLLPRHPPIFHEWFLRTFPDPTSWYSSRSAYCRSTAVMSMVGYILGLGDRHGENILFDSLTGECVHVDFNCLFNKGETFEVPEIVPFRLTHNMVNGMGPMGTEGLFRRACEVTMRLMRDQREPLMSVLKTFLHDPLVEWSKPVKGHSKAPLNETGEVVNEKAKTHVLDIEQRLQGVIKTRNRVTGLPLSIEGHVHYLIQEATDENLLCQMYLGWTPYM

[18] = target: T1, Serine/threonine-protein kinase ATR; test: In vivo inhibition of ATR in human SUDHL8 cells harboring ATM K1964E mutant xenografted CB-17 mouse assessed as change in pH2AX level at 50 mg/kg, po bid dosed every 3 days followed by 4 days interval; type: functional, organism-based
[19] = Antitumor activity against human CR5038 cells xenografted in NOD/SCID mouse assessed as tumor growth at 20 mg/kg, po qd dosed every 2 days followed by 5 days interval for 2 weeks and subsequent dosing at 10 mg/kg in presence of carboplatin relative to control; type: functional
Outline: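 CR5038 human CRC PDX in NOD/SCID mice, n = 10/group. Oral dosing q.d. at 20 mg/kg, reduced to 10 mg/kg from day 14, 2 days on/5 days off. Combined with carboplatin 40 mg/kg i.p. once weekly (1 day on/6 days off). T/C ratio reported versus vehicle and the monotherapies; body weight was monitored.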

[20] = Toxicity in NOD/SCID mouse xenografted with human CR5038 cells assessed as body weight loss at 20 mg/kg, po qd dosed every 2 days followed by 5 days interval measured on day 11 to 14 and 28 to 31 in presence of carboplatin relative to control; type: organism-based; conditions: in vivo
SUM149PT = test: Antitumor activity against human SUM149 cells xenografted in nude mouse assessed as tumor growth at 20 mg/kg, po bid dosed every 3 days followed by 4 days interval in presence of olaparib relative to control; type: functional
Outline: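 SUM149 human TNBC xenograft in nude mice, n = 10/group. Oral 20 mg/kg b.i.d., 3 days on/4 days off, combined with olaparib 50 mg/kg q.d. i.p. T/C ratio versus vehicle and the monotherapies; body weight loss was monitored.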

## C[C@@H]1COCCN1c1cc(-c2ccnn2C)c2ccnc(-c3ccn[nH]3)c2n1 [ELIMUSERTIB]
[1]
  CLH: 12.3 mL/min/kg
[2]
  CLH: 8.67 mL/min/kg
[3]
  clearance: 20 mL/min/kg
[4]
  Vd: 1.7 L/kg
[5]
  bioavailability: 87%
[6]
  IC50: 332 nM
[7]
  IC50: 3270 nM
[8]
  Kd: 24 nM
[9]
  Kd: 660 nM
[10]
  Fh at 1 µM: 44%
[11]
  Fh at 1 µM: 54%
[12]
  clearance: 13.2 mL/min/kg
[13]
  CL: 58.3 mL/min/kg
[14]
  Vdss: 8.8 L/kg
[15]
  Vd: 1 L/kg
[16]
  half-life: 1 h
SU-DHL-8
  T/C: -0.03
[17]
  inhibition: Active
[18]
  inhibition: Active
[19]
  T/C: 0.34
[20]
  Activity: 11 to 15%
SUM149PT
  T/C: -0.06
